Assays:
Cytochrome P450 1A2 = target: T1, Cytochrome P450 1A2 (Homo sapiens, UniProt P05177); experiment: Inhibition of CYP1A2 in human liver microsomes using phenacetin as susbtrate incubated for 30 mins prior to substrate addition for 10 mins by LC-MS/MS analysis; assay type: ADME
T1 sequence (P05177 whole entry): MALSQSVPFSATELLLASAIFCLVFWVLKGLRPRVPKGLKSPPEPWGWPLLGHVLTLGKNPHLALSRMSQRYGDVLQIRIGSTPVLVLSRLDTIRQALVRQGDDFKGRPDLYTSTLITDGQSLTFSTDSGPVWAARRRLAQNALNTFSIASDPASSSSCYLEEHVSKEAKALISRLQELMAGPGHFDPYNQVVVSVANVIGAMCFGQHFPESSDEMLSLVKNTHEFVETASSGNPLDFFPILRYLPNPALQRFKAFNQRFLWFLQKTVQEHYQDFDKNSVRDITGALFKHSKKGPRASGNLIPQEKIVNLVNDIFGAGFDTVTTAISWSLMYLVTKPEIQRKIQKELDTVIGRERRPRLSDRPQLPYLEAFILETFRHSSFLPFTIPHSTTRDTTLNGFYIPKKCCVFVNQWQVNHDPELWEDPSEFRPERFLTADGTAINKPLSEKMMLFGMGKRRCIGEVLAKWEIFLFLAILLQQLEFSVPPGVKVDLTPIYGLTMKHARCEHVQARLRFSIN

[1] = AUC (0 to infinity) in C57BL/6NCrlCrlj mouse at 10 mg/kg, po by LC-MS/MS analysis; assay type: ADME, organism-based; set-up: dose 10 mg/kg, route oral, time infinity; settings: in vivo
Summary of the method: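 Male C57BL/6NCrlCrlj mice dosed orally at 10 mg/kg in 10% Cremophor EL, 5% DMSO in saline. Tail-vein blood was taken at set time points and spun to plasma. Quantified by LC-MS/MS (MRM, positive mode) with internal standard and a 1/x²-weighted calibration. Parameters came from noncompartmental analysis.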

Cc1ncc(OC[C@@]2(c3cccc(F)c3)C[C@H]2C(=O)Nc2ccc(F)cn2)c(C)n1 [LEMBOREXANT]
IC50 (Cytochrome P450 1A2): > 20 µM
AUC(0-inf) [1]: 1910 ng·h/mL
